Assay results taken from ChEMBL document CHEMBL2434878, “Synthesis and antimycobacterial activity of analogues of the bioactive natural products sampangine and cleistopholine” (Eur J Med Chem, 2013).
Converted amounts (≈) assume the structure as drawn.

Key:
[1] = system: Mycobacterium tuberculosis; assay: Antimicrobial activity against Mycobacterium tuberculosis H37Rv ATCC 27294 expressing luciferase reporter gene assessed as growth inhibition at 0.1 uM after 6 days by luminometry relative to control; format: functional; conditions: H37Rv ATCC 27294, 144 h, read-out: GI
Outline: (§1)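 Single-concentration screen of the luminescent H37Rv reporter strain in 7H9-10% FCS, inoculated at 50,000 RLU/ml, 6 days at 37 °C. Luminescence was read after n-decanal addition. Percent inhibition is versus the untreated culture, as the mean of triplicate cultures.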

[2] = system: Mycobacterium tuberculosis; assay: Antimicrobial activity against Mycobacterium tuberculosis H37Rv ATCC 27294 expressing luciferase reporter gene assessed as growth inhibition at 1 uM after 6 days by luminometry relative to control; format: functional; conditions: H37Rv ATCC 27294, 144 h, read-out: GI; outline: as §1
[3] = system: Mycobacterium tuberculosis; assay: Antimicrobial activity against Mycobacterium tuberculosis H37Rv ATCC 27294 expressing luciferase reporter gene assessed as reduction in bacterial count after 6 days by luminometry; format: functional; conditions: H37Rv ATCC 27294, 144 h
Outline: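 MIC by serial dilution in the 6-day luminescent H37Rv assay (7H9-10% FCS, 50,000 RLU/ml inoculum, triplicate wells, n-decanal read-out). MIC is the concentration giving at least one log10 reduction in signal versus the untreated control.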

[4] = system: Mycobacterium tuberculosis; assay: Antimicrobial activity against Mycobacterium tuberculosis H37Rv ATCC 27294 expressing luciferase reporter gene assessed as growth inhibition after 6 days by luminometry; format: functional; conditions: H37Rv ATCC 27294, 144 h
Outline: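 Luminescent H37Rv (pSMT1, V. harveyi luciferase) was declumped by filtration, adjusted to 50,000 RLU/ml in 7H9-10% FCS, and exposed to serial compound dilutions in triplicate for 6 days at 37 °C. Light was read for 10 s after adding 1% n-decanal. GI50 is the concentration giving 50% growth reduction versus untreated culture.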

[5] = system: Mycobacterium intracellulare; assay: Antimicrobial activity against Mycobacterium intracellulare; format: functional
[6] = system: Mycobacterium tuberculosis; assay: Antimicrobial activity against Mycobacterium tuberculosis H37Rv ATCC 27294 expressing luciferase reporter gene assessed as growth inhibition at 10 uM after 6 days by luminometry relative to control; format: functional; conditions: H37Rv ATCC 27294, 144 h, read-out: GI; outline: as §1
Mycolicibacterium aurum = assay: Antimicrobial activity against Mycobacterium aurum A+; format: functional
[7] = Therapeutic index, ratio of IC50 for human HepG2/C3A cells to GI50 for Mycobacterium tuberculosis H37Rv ATCC 27294; format: cell-based; conditions: read-out: TI
Outline: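 TI is NI50/GI50. NI50 came from a neutral red uptake assay in C3A hepatocytes (40,000 cells/well, 24 h exposure at 37 °C, 3 h dye, OD 530 nm with 620 nm reference): the concentration reducing dye uptake by 50%. GI50 came from the 6-day luminescent H37Rv assay.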

[8] = Genotoxicity in human HepG2/C3A cells assessed as genomic DNA fragmentation at 1 to 3 uM after 24 hrs by comet assay; format: toxicity, cell-based
Outline: (§2)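 Alkaline comet assay: C3A cells at 100,000/well recovered overnight, then 24 h at 37 °C, 5% CO2 with serial dilutions from DMSO stock in DMEM + 10% FCS. Cells embedded in low-melting agarose, lysed 1 h, electrophoresed 20 min at 300 mA, neutralized, gel red stained. Tail DNA as % of head + tail DNA by fluorescence microscopy; Mann–Whitney test.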

[9] = system: Mycobacterium tuberculosis; assay: Antimicrobial activity against Mycobacterium tuberculosis H37Rv ATCC 27294 expressing luciferase reporter gene infected in mouse J774 macrophages assessed as intracellular growth inhibition at 0.5 uM after 4 days by luminometry relative to untreated control; format: functional; conditions: H37Rv ATCC 27294, J774, 96 h, read-out: GI
Outline: (§3)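 J774.A1 murine macrophages were seeded at 40,000 cells/well, recovered overnight and infected with luminescent H37Rv. From 24 h post-infection, cells were treated for 4 days in DMEM with penicillin and fungizone, without gentamicin. Growth was read by luminescence after 1% n-decanal and expressed as percent inhibition versus untreated, in triplicate. Macrophage viability was checked by trypan blue.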

[10] = system: Mycobacterium avium subsp. paratuberculosis; assay: Antimicrobial activity against Mycobacterium avium subsp. paratuberculosis ATCC 15769 expressing luciferase reporter gene assessed as growth inhibition after 6 days by luminometry; format: functional; conditions: ATCC 15769, 144 h
[11] = system: Mycobacterium tuberculosis; assay: Antimicrobial activity against Mycobacterium tuberculosis H37Rv ATCC 27294 expressing luciferase reporter gene infected in mouse J774 macrophages assessed as intracellular growth inhibition at 1 uM after 4 days by luminometry relative to untreated control; format: functional; conditions: H37Rv ATCC 27294, J774, 96 h, read-out: GI; outline: as §3
[12] = Genotoxicity in human HepG2/C3A cells assessed as genomic DNA fragmentation at 10 uM after 24 hrs by comet assay; format: toxicity, cell-based; outline: as §2
Mycobacterium ulcerans = assay: Antimicrobial activity against Mycobacterium ulcerans 1615 expressing luciferase reporter gene assessed as growth inhibition after 6 days by luminometry; format: functional; conditions: Mycobacterium ulcerans, 1615, 144 h
Outline: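 Luminescent M. ulcerans 1615 carrying pSMT1 luciferase plasmid, grown at 32 °C in 7H9 with 10% OADC and 0.2% glycerol. Serial dilutions from 10 mM DMSO stocks in 7H9 + 10% FCS; bacteria dosed at 50,000 RLU/ml, triplicate wells. After 6 days, light read over 10 s following 1% n-decanal in ethanol. GI50 taken at 50% growth reduction versus untreated culture.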

[13] = Cytotoxicity against human HepG2/C3A cells after 24 hrs by neutral red dye uptake assay; format: cell-based
[14] = system: Mycobacterium tuberculosis; assay: Antimicrobial activity against Mycobacterium tuberculosis H37Rv ATCC 27294 expressing luciferase reporter gene infected in mouse J774 macrophages assessed as intracellular growth inhibition at 2 uM after 4 days by luminometry relative to untreated control; format: functional; conditions: H37Rv ATCC 27294, J774, 96 h, read-out: GI; outline: as §3
[15] = Antimicrobial activity against Mycobacterium avium subsp. avium ATCC 19698 expressing luciferase reporter gene assessed as growth inhibition after 6 days by luminometry; format: functional; conditions: ATCC 19698, 144 h

Compound | inhibition of growth at 0.1 µM [1] | inhibition of growth at 1 µM [2] | MIC90 [3] | GI50 [4] | MIC [5] | inhibition of growth at 10 µM [6] | MIC (Mycolicibacterium aurum) | selectivity ratio [7] | Activity [8] | inhibition of growth at 0.5 µM [9] | GI50 [10] | inhibition of growth at 1 µM [11] | Activity [12] | GI50 (Mycobacterium ulcerans) | IC50 [13] | inhibition of growth at 2 µM [14] | GI50 [15]
CO[C@H]1/C=C/O[C@@]2(C)Oc3c(C)c(O)c4c(O)c(c(/C=N/N5CCN(C)CC5)c(O)c4c3C2=O)NC(=O)/C(C)=C\C=C\[C@H](C)[C@H](O)[C@@H](C)[C@@H](O)[C@@H](C)[C@H](OC(C)=O)[C@@H]1C [RIFAMPIN] | 99% | 100% | 0.12 µM (≈ 0.0988 µg/mL) | 0.03 µM | 0.5 µg/mL (≈ 0.608 µM) | 100% | – | – | – | – | – | – | – | – | – | – | –
O=C1c2cccnc2-c2nccc3c2c1nc1ccccc13 [ASCIDIDEMIN] | – | – | – | – | – | – | 0.25 µg/mL (≈ 0.882 µM) | – | – | – | – | – | – | – | – | – | –
COc1ccc(-c2cc3c(c(/C=C/N(C)C)n2)C(=O)c2ccccc2C3=O)cc1 | 42% | 100% | 0.88 µM (≈ 0.338 µg/mL) | 0.36 µM | – | 100% | – | 92.5 | Non-toxic | 9.3% | 3.06 µM | 26.3% | Non-toxic | 7.65 µM | 33.3 µM | 47.1% | 2.98 µM
O=C1c2ccccc2-c2nccc3ccnc1c23 [SAMPANGINE] | – | – | – | – | 0.78 µg/mL (≈ 3.36 µM) | – | – | – | – | – | – | – | – | – | – | – | –
CN[C@@H]1[C@H](O[C@H]2[C@H](O[C@H]3[C@H](O)[C@@H](O)[C@H](N=C(N)N)[C@@H](O)[C@@H]3N=C(N)N)O[C@@H](C)[C@]2(O)C=O)O[C@@H](CO)[C@H](O)[C@H]1O [STREPTOMYCIN] | – | – | – | – | 2 µg/mL (≈ 3.44 µM) | – | – | – | – | – | – | – | – | – | – | – | –
COc1ccc(-c2cc(O)c3c(c2)C(=O)c2ccccc2C3=O)cc1 | 35% | 92% | 0.92 µM (≈ 0.304 µg/mL) | 0.45 µM | – | 100% | – | 4.2 | Non-toxic | 21.6% | 3.52 µM | 27.6% | Toxic | 7.55 µM | 1.87 µM | 42.3% | 3.01 µM
COc1ccc(-c2cc3c4c(nccc4n2)-c2ccccc2C3=O)cc1 | 81% | 99% | 0.92 µM (≈ 0.311 µg/mL) | 0.37 µM | – | 100% | – | > 135 | Non-toxic | 10% | 2.54 µM | 38.5% | Toxic | 8.56 µM | > 50 µM | 51.5% | 3.56 µM
